What follows are compounds tested on Rattus norvegicus (assay: Amount of insulin in obese Zucker rats after 2 weeks of treatment at a dose of 30 mg/kg/day).
Format: functional
Outline: (§1)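 Female obese Zucker rats [Crl:(Zuc)-faBR], 400–500 g, given daily oral gavage in 20% EtOH/80% PEG-200 for up to 14 days. After a 6-h fast, serum was collected pretreatment and at day 7 (orbital bleed) and day 14 (cardiac puncture) and stored at -80 °C. Insulin was measured by ELISA. Values are mean ± SEM.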
`CC(C)(CCCCCC(=O)CCCCCC(C)(C)C(=O)O)C(=O)O` gave an Activity of 7.7 ng/mL.

The compounds below were run on Rattus norvegicus (assay: Amount of non-HDL-cholesterol in obese Zucker rats after 1 week of treatment at a dose of 0 mg/kg/day).
Format: functional
Outline: (§2)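 Female Zucker fatty rats [Crl:(Zuc)-faBR], 10–12 weeks old (400–500 g), dosed once daily by oral gavage in 20% EtOH/80% PEG-200 (dose volume 0.25% of body weight). Rats were fasted 6 h and bled before dosing and at day 7 (orbital plexus), and at day 14 (cardiac puncture). Serum cholesterol fractions came from Superose 6 gel-filtration lipoprotein profiles (% peak area × serum total cholesterol). Values are mean ± SEM.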
`CC(C)(CCCCCC(=O)CCCCCC(C)(C)C(=O)O)C(=O)O` gave an Activity of 29 mg/dL.

Each compound was assayed on Rattus norvegicus (assay: Amount of triglycerides in obese Zucker rats after 2 weeks of treatment at a dose of 3 mg/kg/day).
Format: functional
Outline: (§3)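 Female Zucker fatty rats [Crl:(Zuc)-faBR], 10–12 weeks old (400–500 g), dosed once daily by oral gavage in 20% EtOH/80% PEG-200 for up to 14 days. After a 6-h fast, serum was taken pre-dose, at day 7 (orbital venous plexus, O2/CO2 anaesthesia) and at day 14 (cardiac puncture), stored at −80 °C, and assayed on a Hitachi 912 automatic analyzer. Mean ± SEM.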
Work on `CC(C)(CCCCCC(=O)CCCCCC(C)(C)C(=O)O)C(=O)O` yielded an Activity of 833 mg/dL.

The compounds below were run on Rattus norvegicus (assay: Amount of nonesterified fatty acids in obese Zucker rats after 1 week of treatment at a dose of 0 mg/kg/day).
Format: functional
Outline: as §3
In the case of `CC(C)(CCCCCC(=O)CCCCCC(C)(C)C(=O)O)C(=O)O`, the Activity is reported as 1.3 mg/dL.

What follows are compounds tested on Rattus norvegicus (assay: Amount of HDL-cholesterol in obese Zucker rats after 1 week of treatment at a dose of 0 mg/kg/day).
Format: functional
Outline: as §2
For `CC(C)(CCCCCC(=O)CCCCCC(C)(C)C(=O)O)C(=O)O`, the Activity was 66 mg/dL.

The compounds below were run on Rattus norvegicus (assay: Amount of glucose in obese Zucker rats at pre-treatment at a dose of 10 mg/kg/day).
Format: functional
Outline: (§4)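 Female Zucker fatty rats [Crl:(Zuc)-faBR], 10–12 weeks old (400–500 g), gavaged daily with vehicle (20% EtOH/80% PEG-200, 0.25% of body weight) or compound. After a 6-h fast, blood glucose was read by glucometer from tail-prick blood of unanesthetized rats before dosing and after 1 and 2 weeks. Values are mean ± SEM.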
`CC(C)(CCCCCC(=O)CCCCCC(C)(C)C(=O)O)C(=O)O` was tested, and the Activity was 120 mg/dL.

Each compound was assayed on Rattus norvegicus (assay: Amount of non-HDL-cholesterol in obese Zucker rats after 1 week of treatment at a dose of 3 mg/kg/day).
Format: functional
Outline: as §2
With `CC(C)(CCCCCC(=O)CCCCCC(C)(C)C(=O)O)C(=O)O` the Activity was 23 mg/dL.

Each compound was assayed on Rattus norvegicus (assay: Amount of glucose in obese Zucker rats at pre-treatment at a dose of 3 mg/kg/day).
Format: functional
Outline: as §4
With `CC(C)(CCCCCC(=O)CCCCCC(C)(C)C(=O)O)C(=O)O` the Activity was 114 mg/dL.

What follows are compounds tested on Rattus norvegicus (assay: Amount of nonesterified fatty acids in obese Zucker rats after 2 weeks of treatment at a dose of 0 mg/kg/day).
Format: functional
Outline: as §3
Work on `CC(C)(CCCCCC(=O)CCCCCC(C)(C)C(=O)O)C(=O)O` yielded an Activity of 1.3 mg/dL.

The compounds below were run on Rattus norvegicus (assay: Amount of triglycerides in obese Zucker rats after 2 weeks of treatment at a dose of 30 mg/kg/day).
Format: functional
Outline: as §3
Work on `CC(C)(CCCCCC(=O)CCCCCC(C)(C)C(=O)O)C(=O)O` yielded an Activity of 475 mg/dL.

What follows are compounds tested on Rattus norvegicus (assay: Amount of insulin in obese Zucker rats at pre-treatment at a dose of 3 mg/kg/day).
Format: functional
Outline: as §1
With `CC(C)(CCCCCC(=O)CCCCCC(C)(C)C(=O)O)C(=O)O` the Activity was 8.6 ng/mL.

What follows are compounds tested on Rattus norvegicus (assay: Percentage change of HDL cholesterol levels in obese female Zucker rats after 1 week of pre-treatment at a dose of 100 mg/kg/day).
Format: functional
Outline: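 Obese female Zucker fatty rats were gavaged once daily with 30 or 100 mg/kg/day in 20% EtOH/80% PEG-200 for 2 weeks. Sera were collected after a 6 h fast, before dosing, at 1 week (orbital plexus) and at 2 weeks (cardiac puncture). HDL-C was total cholesterol multiplied by HDL area fraction from gel-filtration lipoprotein profiles. Reported as % change from pretreatment ± SEM.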
Work on `CC(C)(CCCCCC(=O)CCCCCC(C)(C)C(=O)O)C(=O)O` yielded a Change of 72%.

These compounds were tested on Rattus norvegicus (assay: Amount of HDL-cholesterol in obese Zucker rats after 1 week of treatment at a dose of 10 mg/kg/day).
Format: functional
Outline: as §2
`CC(C)(CCCCCC(=O)CCCCCC(C)(C)C(=O)O)C(=O)O` showed an Activity of 136 mg/dL.

The compounds below were run on Rattus norvegicus (assay: Amount of glucose in obese Zucker rats after 1 week of treatment at a dose of 100 mg/kg/day).
Format: functional
Outline: as §4
In the case of `CC(C)(CCCCCC(=O)CCCCCC(C)(C)C(=O)O)C(=O)O`, the Activity is reported as 92 mg/dL.

The compounds below were run on Rattus norvegicus (assay: Percent increase in HDL-cholesterol in obese Zucker rats after 2 weeks of treatment at a dose of 30 mg/kg/day).
Format: functional
Outline: (§5)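 Female Zucker fatty rats [Crl:(Zuc)-faBR], 10–12 weeks, 400–500 g, acclimated 7 days on chow. Compound or vehicle (20% EtOH/80% PEG-200) given by daily oral gavage for 2 weeks, 0–100 mg/kg/day. After a 6 h fast, blood was taken before dosing, at 1 wk and at 2 wk. Serum lipids, NEFA and insulin (ELISA) were measured; glucose by glucometer. HDL/non-HDL-C came from Superose 6 gel-filtration profiles. Values are % change from pretreatment, mean ± SEM.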
With `CC(C)(CCCCCC(=O)CCCCCC(C)(C)C(=O)O)C(=O)O` the Activity was 235%.

These compounds were tested on Rattus norvegicus (assay: Amount of glucose in obese Zucker rats after 1 week of treatment at a dose of 0 mg/kg/day).
Format: functional
Outline: as §4
Work on `CC(C)(CCCCCC(=O)CCCCCC(C)(C)C(=O)O)C(=O)O` yielded an Activity of 123 mg/dL.

Each compound was assayed on Rattus norvegicus (assay: Amount of nonesterified fatty acids in obese Zucker rats at pre-treatment at a dose of 100 mg/kg/day).
Format: functional
Outline: as §3
Work on `CC(C)(CCCCCC(=O)CCCCCC(C)(C)C(=O)O)C(=O)O` yielded an Activity of 1.4 mg/dL.

These compounds were tested on Rattus norvegicus (assay: Amount of glucose in obese Zucker rats after 1 week of treatment at a dose of 10 mg/kg/day).
Format: functional
Outline: as §4
In the case of `CC(C)(CCCCCC(=O)CCCCCC(C)(C)C(=O)O)C(=O)O`, the Activity is reported as 122 mg/dL.

The compounds below were run on Rattus norvegicus (assay: Amount of non-HDL-cholesterol in obese Zucker rats after 1 week of treatment at a dose of 30 mg/kg/day).
Format: functional
Outline: as §2
Work on `CC(C)(CCCCCC(=O)CCCCCC(C)(C)C(=O)O)C(=O)O` yielded an Activity of 14 mg/dL.

These compounds were tested on Rattus norvegicus (assay: Percent decrease in triglycerides in obese Zucker rats after 2 weeks of treatment at a dose of 100 mg/kg/day).
Format: functional
Parameters: scale not given: the % may be the effect or the level left
Outline: as §5
Work on `CC(C)(CCCCCC(=O)CCCCCC(C)(C)C(=O)O)C(=O)O` yielded an Activity of -92%.

These compounds were tested on Rattus norvegicus (assay: Amount of glucose in obese Zucker rats after 2 weeks of treatment at a dose of 100 mg/kg/day).
Format: functional
Outline: as §4
With `CC(C)(CCCCCC(=O)CCCCCC(C)(C)C(=O)O)C(=O)O` the Activity was 105 mg/dL.

Each compound was assayed on Rattus norvegicus (assay: Amount of insulin in obese Zucker rats after 1 week of treatment at a dose of 0 mg/kg/day).
Format: functional
Outline: as §1
`CC(C)(CCCCCC(=O)CCCCCC(C)(C)C(=O)O)C(=O)O` showed an Activity of 10.1 ng/mL.

These compounds were tested on Rattus norvegicus (assay: Amount of HDL-cholesterol in obese Zucker rats after 1 week of treatment at a dose of 3 mg/kg/day).
Format: functional
Outline: as §2
In the case of `CC(C)(CCCCCC(=O)CCCCCC(C)(C)C(=O)O)C(=O)O`, the Activity is reported as 75 mg/dL.

What follows are compounds tested on Rattus norvegicus (assay: Amount of nonesterified fatty acids in obese Zucker rats at pre-treatment at a dose of 10 mg/kg/day).
Format: functional
Outline: as §3
Compound `CC(C)(CCCCCC(=O)CCCCCC(C)(C)C(=O)O)C(=O)O` has an Activity of 1.2 mg/dL.

These compounds were tested on Rattus norvegicus (assay: Amount of triglycerides in obese Zucker rats at pre-treatment at a dose of 3 mg/kg/day).
Format: functional
Outline: as §3
`CC(C)(CCCCCC(=O)CCCCCC(C)(C)C(=O)O)C(=O)O` gave an Activity of 905 mg/dL.

These compounds were tested on Rattus norvegicus (assay: Amount of HDL-cholesterol in obese Zucker rats at pre-treatment at a dose of 10 mg/kg/day).
Format: functional
Outline: as §2
Work on `CC(C)(CCCCCC(=O)CCCCCC(C)(C)C(=O)O)C(=O)O` yielded an Activity of 86 mg/dL.

Each compound was assayed on Rattus norvegicus (assay: Amount of insulin in obese Zucker rats at pre-treatment at a dose of 10 mg/kg/day).
Format: functional
Outline: as §1
`CC(C)(CCCCCC(=O)CCCCCC(C)(C)C(=O)O)C(=O)O` showed an Activity of 9.9 ng/mL.

Each compound was assayed on Rattus norvegicus (assay: Percentage change of triglycerides in obese female Zucker rats after 1 week of pre-treatment at a dose of 100 mg/kg/day).
Format: functional
Outline: (§6)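 Female Zucker fatty rats [Crl:(Zuc)-faBR], 10–12 weeks old (400–500 g), acclimated 7 days and fed rodent chow. Dosed once daily by oral gavage in 20% EtOH/80% PEG-200 (v/v), at 0.25% of body weight, for 2 weeks. Blood taken after a 6-h fast: orbital plexus before dosing and at day 7, cardiac puncture at day 14. Serum lipoprotein cholesterol measured by Superose 6 gel filtration with on-line cholesterol detection. Values are % change from pretreatment, mean ± SEM.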
`CC(C)(CCCCCC(=O)CCCCCC(C)(C)C(=O)O)C(=O)O` gave a Change of -93%.

Each compound was assayed on Rattus norvegicus (assay: Amount of HDL-cholesterol in obese Zucker rats after 2 weeks of treatment at a dose of 100 mg/kg/day).
Format: functional
Outline: as §2
With `CC(C)(CCCCCC(=O)CCCCCC(C)(C)C(=O)O)C(=O)O` the Activity was 141 mg/dL.

What follows are compounds tested on Rattus norvegicus (assay: Percentage change of non-HDL cholesterol levels in obese female Zucker rats after 2 weeks of pre-treatment at a dose of 100 mg/kg/day).
Format: functional
Outline: as §6
`CC(C)(CCCCCC(=O)CCCCCC(C)(C)C(=O)O)C(=O)O` showed a Change of -99%.

What follows are compounds tested on Rattus norvegicus (assay: Amount of nonesterified fatty acids in obese Zucker rats at pre-treatment at a dose of 30 mg/kg/day).
Format: functional
Outline: as §3
In the case of `CC(C)(CCCCCC(=O)CCCCCC(C)(C)C(=O)O)C(=O)O`, the Activity is reported as 1.3 mg/dL.
